Experiments:
[1] = system: MCF7 (human breast cancer) cell line; assay: MTT cytotoxicity assay, MCF7; type: cell-based; settings: MCF7, 24 h
Method in brief: (§1)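 Cells seeded at 5000 per well in Eagle's MEM with 10% fetal calf serum, 2 mM L-glutamine, penicillin and streptomycin, then held 24 h at 37 °C, 5% CO2. Serial concentrations of test compound in DMSO were added for 24 h, with PTX and DOX as references. MTT was added for 4 h at 37 °C. Formazan was dissolved in ethanol and read at 570 nm. Percent inhibition was computed against control and blank.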

[2] = system: C26 (colon carcinoma) cell line; assay: MTT cytotoxicity assay, C26; type: cell-based; settings: 24 h
Method in brief: as §1

[3] = system: BAEC (bovine aorta endothelial) normal cell line; assay: MTT cytotoxicity assay, BAEC normal cells; type: cell-based; settings: 24 h with compound, IC50 ± SEM
Method in brief: as §1

[4] = system: MCF7 and C26 cell lines; assay: MTT cytotoxicity, stated over both cancer cell lines together; type: cell-based; settings: Homo sapiens, MCF7, read-out: IC50 over MCF7 and C26
Method in brief: as §1

[5] = system: MCF7, A549 (non-small cell lung cancer) and HDFs (non-cancerous human dermal fibroblasts); settings: doxorubicin value compared for healthy cells ref 20; cited from earlier work

O=[N+]([O-])c1ccc(Nc2nc(Cl)nc(Cl)n2)cc1 [1e, 4,6-Dichloro-N-(4-nitrophenyl)-1,3,5-triazin-2-amine]
IC50 [1]: 10.3 ± 1.51 µM | IC50 [2]: 48.3 ± 1.94 µM

Fc1ccc(Nc2nc(N3CCCCC3)nc(N3CCCCC3)n2)cc1 [2b, N-(4-Fluorophenyl)-4,6-di(piperidin-1-yl)-1,3,5-triazin-2-amine]
IC50 [1]: 32.9 ± 4.23 µM | IC50 ([3]; Bos taurus, BAEC, 24 h): 21.2 ± 2.4 µM | IC50 [2]: 33.6 ± 1.86 µM

Cc1ccc(Nc2nc(Cl)nc(Cl)n2)cc1 [1d, 4,6-Dichloro-N-(p-tolyl)-1,3,5-triazin-2-amine]
IC50 [1]: 0.2 ± 0.11 µM | IC50 [2]: 9.99 ± 0.59 µM

Cc1ccc(Nc2nc(N3CCOCC3)nc(N3CCOCC3)n2)cc1 [3d, 4,6-Dimorpholino-N-(p-tolyl)-1,3,5-triazin-2-amine]
IC50 [1]: 22.3 ± 1.49 µM | IC50 ([3]; Bos taurus, BAEC, 24 h): 0.57 ± 0.24 µM | IC50 [2]: 16.3 ± 2.22 µM

O=[N+]([O-])c1ccc(Nc2nc(N3CCOCC3)nc(N3CCOCC3)n2)cc1 [3e, 4,6-Dimorpholino-N-(4-nitrophenyl)-1,3,5-triazin-2-amine]
IC50 [1]: 13.7 ± 1.96 µM | IC50 [3]: 86.3 ± 6.79 µM | IC50 ([3]; Bos taurus, BAEC, 24 h): 86.2 µM | IC50 [2]: 14.7 ± 1.7 µM

Clc1ccc(Nc2nc(Cl)nc(Cl)n2)cc1 [1a, 4,6-Dichloro-N-(4-chlorophenyl)-1,3,5-triazin-2-amine]
IC50 [1]: 5.35 ± 1.05 µM | IC50 [2]: 13.5 ± 0.24 µM

COc1ccc(Nc2nc(N3CCCCC3)nc(N3CCCCC3)n2)cc1 [2c, N-(4-Methoxyphenyl)-4,6-di(piperidin-1-yl)-1,3,5-triazin-2-amine]
IC50 [1]: 50.9 ± 8.54 µM | IC50 ([3]; Bos taurus, BAEC, 24 h): 15.1 ± 1.98 µM | IC50 [2]: 99.4 ± 14.1 µM

Fc1ccc(Nc2nc(Cl)nc(Cl)n2)cc1 [1b, 4,6-Dichloro-N-(4-fluorophenyl)-1,3,5-triazin-2-amine]
IC50 [1]: 7.89 ± 1.8 µM | IC50 [2]: 9.1 ± 0.61 µM

CC(=O)O[C@H]1C(=O)[C@@]2(C)[C@H]([C@H](OC(=O)c3ccccc3)[C@]3(O)C[C@H](OC(=O)[C@H](O)[C@@H](NC(=O)c4ccccc4)c4ccccc4)C(C)=C1C3(C)C)[C@]1(OC(C)=O)CO[C@@H]1C[C@@H]2O [PTX, Paclitaxel, reference compound]
IC50 [4]: 2.35 to 4.32 µM | IC50 [1]: 2.35 ± 0.14 µM | IC50 ([3]; Bos taurus, BAEC, 24 h): 2.67 ± 0.41 µM | IC50 [2]: 4.32 ± 0.52 µM

COc1cccc2c1C(=O)c1c(O)c3c(c(O)c1C2=O)C[C@@](O)(C(=O)CO)C[C@@H]3O[C@H]1C[C@H](N)[C@H](O)[C@H](C)O1 [DOX, Doxorubicin, reference compound]
IC50 [5]: 0.42 µM | IC50 [4]: 8.06 to 10.5 µM | IC50 [1]: 10.5 ± 0.86 µM | IC50 ([3]; Bos taurus, BAEC, 24 h): 4.79 ± 0.53 µM | IC50 [2]: 8.06 ± 1.02 µM

Cc1ccc(Nc2nc(N3CCCCC3)nc(N3CCCCC3)n2)cc1 [2d, 4,6-Di(piperidin-1-yl)-N-(p-tolyl)-1,3,5-triazin-2-amine]
IC50 [1]: 6.54 ± 1.16 µM | IC50 ([3]; Bos taurus, BAEC, 24 h): 1.84 ± 0.64 µM | IC50 [2]: 0.38 ± 0.23 µM

COc1ccc(Nc2nc(Cl)nc(Cl)n2)cc1 [1c, 4,6-Dichloro-N-(4-methoxyphenyl)-1,3,5-triazin-2-amine]
IC50 [1]: 1.77 ± 0.05 µM | IC50 [2]: 9.89 ± 0.17 µM

O=[N+]([O-])c1ccc(Nc2nc(N3CCCCC3)nc(N3CCCCC3)n2)cc1 [2e, N-(4-Nitrophenyl)-4,6-di(piperidin-1-yl)-1,3,5-triazin-2-amine]
IC50 [1]: 26.1 ± 1.86 µM | IC50 ([3]; Bos taurus, BAEC, 24 h): 315 ± 9.53 µM | IC50 [2]: 8.28 ± 1.9 µM

Fc1ccc(Nc2nc(N3CCOCC3)nc(N3CCOCC3)n2)cc1 [3b, N-(4-Fluorophenyl)-4,6-dimorpholino-1,3,5-triazin-2-amine]
IC50 [1]: 6.19 ± 1.2 µM | IC50 ([3]; Bos taurus, BAEC, 24 h): 7.98 ± 0.97 µM | IC50 [2]: 24.5 ± 0.86 µM

Clc1ccc(Nc2nc(N3CCOCC3)nc(N3CCOCC3)n2)cc1 [3a, N-(4-Chlorophenyl)-4,6-dimorpholino-1,3,5-triazin-2-amine]
IC50 [1]: 42.4 ± 4.48 µM | IC50 ([3]; Bos taurus, BAEC, 24 h): 41.2 ± 2.55 µM | IC50 [2]: 1.21 ± 0.47 µM

Clc1ccc(Nc2nc(N3CCCCC3)nc(N3CCCCC3)n2)cc1 [2a, N-(4-Chlorophenyl)-4,6-di(piperidin-1-yl)-1,3,5-triazin-2-amine]
IC50 [1]: 23.6 ± 2.56 µM | IC50 ([3]; Bos taurus, BAEC, 24 h): 49 ± 3.16 µM | IC50 [2]: 47.5 ± 2.86 µM

COc1ccc(Nc2nc(N3CCOCC3)nc(N3CCOCC3)n2)cc1 [3c, N-(4-Methoxyphenyl)-4,6-dimorpholino-1,3,5-triazin-2-amine]
IC50 [1]: 43.5 ± 4.23 µM | IC50 ([3]; Bos taurus, BAEC, 24 h): 2.01 ± 0.59 µM | IC50 [2]: 76.8 ± 8.45 µM
